The subject of assay [1] is Toxoplasma gondii. Description: Antiparasitic activity against hypoxanthine-guanine-xanthine phosphoribosyltransferase gene knock out Toxoplasma gondii expressing Cryptosporidium parvum IMPDH infected in human foreskin fibroblasts assessed as parasite proliferation by fluorescence assay. Format: functional, organism-based. An outline of the steps:
(§1)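 T. gondii strains carrying a yellow fluorescent protein reporter, grown in hTERT-immortalized human foreskin fibroblasts. Parasite proliferation is followed by fluorescence. Because the parasites grow in the host fibroblasts, the read-out also reflects host cell toxicity.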

The subject of assay [2] is Toxoplasma gondii. Description: Antiparasitic activity against wild type Toxoplasma gondii expressing endogenous IMPDH infected in human foreskin fibroblasts assessed as inhibition of parasite proliferation by fluorescence assay. Format: functional, organism-based. An outline of the steps: as §1
Assay [3] relates to Cryptosporidium parvum. The assay is described as follows: Antiparasitic activity against Cryptosporidium parvum infection model. It counts as functional, organism-based.
Assay [4] addresses T1, Inosine-5'-monophosphate dehydrogenase (Cryptosporidium parvum, UniProt Q8T6T2).
T1 sequence (Q8T6T2 whole entry): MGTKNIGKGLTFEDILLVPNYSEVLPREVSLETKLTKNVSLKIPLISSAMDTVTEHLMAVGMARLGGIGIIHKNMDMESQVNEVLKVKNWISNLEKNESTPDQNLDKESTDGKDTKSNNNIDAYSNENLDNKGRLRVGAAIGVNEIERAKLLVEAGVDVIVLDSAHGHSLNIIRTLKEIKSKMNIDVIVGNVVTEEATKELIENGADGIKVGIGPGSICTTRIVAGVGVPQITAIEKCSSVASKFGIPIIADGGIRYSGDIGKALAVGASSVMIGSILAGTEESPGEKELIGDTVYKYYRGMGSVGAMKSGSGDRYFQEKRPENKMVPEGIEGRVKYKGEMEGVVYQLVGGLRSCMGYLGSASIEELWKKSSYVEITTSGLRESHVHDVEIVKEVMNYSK
The assay is described as follows: Inhibition of recombinant Cryptosporidium parvum IMPDH expressed in Escherichia coli assessed as NADH production preincubated for 5 mins by fluorescence assay in presence of bovine serum albumin. The gist of the method: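 NADH production was followed at varying inhibitor concentrations, with 0.05% fatty-acid-free bovine serum albumin added to gauge non-specific binding. Values are the mean of three independent determinations unless otherwise flagged.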

The target of assay [5] is T1, Inosine-5'-monophosphate dehydrogenase. Description: Inhibition of recombinant Cryptosporidium parvum IMPDH expressed in Escherichia coli assessed as NADH production preincubated for 5 mins by fluorescence assay. The gist of the method: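 Enzyme activity was tracked as NADH production across varying inhibitor concentrations. Values are the mean of three independent determinations unless otherwise flagged.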

Assay [6] concerns the target Inosine-5'-monophosphate dehydrogenase 2 (Homo sapiens, UniProt P12268). The assay is described as follows: Inhibition of human IMPDH2.
Assay [7] deals with Toxoplasma gondii. Description: Selectivity ratio of EC50 for wild type Toxoplasma gondii expressing endogenous IMPDH to EC50 for hypoxanthine-guanine-xanthine phosphoribosyltransferase gene knock out Toxoplasma gondii expressing Cryptosporidium parvum IMPDH. It counts as functional.
The subject of assay [8] is Cryptosporidium parvum. Description: Ratio of paromomycin EC50 to compound EC50 for Cryptosporidium parvum infection model. Format: functional.
Assay [9] addresses Inosine-5'-monophosphate dehydrogenase 1 (Homo sapiens, UniProt P20839). The assay is described as follows: Inhibition of human IMPDH1.
Assay [10] concerns Cryptosporidium parvum. The assay is described as follows: Antiparasitic activity against Cryptosporidium parvum infection model at 0.8 uM. The note with it: read-out: GI. It counts as functional.

Some results are limits rather than exact numbers.

Sequence of Inosine-5'-monophosphate dehydrogenase 1 (P20839 whole entry): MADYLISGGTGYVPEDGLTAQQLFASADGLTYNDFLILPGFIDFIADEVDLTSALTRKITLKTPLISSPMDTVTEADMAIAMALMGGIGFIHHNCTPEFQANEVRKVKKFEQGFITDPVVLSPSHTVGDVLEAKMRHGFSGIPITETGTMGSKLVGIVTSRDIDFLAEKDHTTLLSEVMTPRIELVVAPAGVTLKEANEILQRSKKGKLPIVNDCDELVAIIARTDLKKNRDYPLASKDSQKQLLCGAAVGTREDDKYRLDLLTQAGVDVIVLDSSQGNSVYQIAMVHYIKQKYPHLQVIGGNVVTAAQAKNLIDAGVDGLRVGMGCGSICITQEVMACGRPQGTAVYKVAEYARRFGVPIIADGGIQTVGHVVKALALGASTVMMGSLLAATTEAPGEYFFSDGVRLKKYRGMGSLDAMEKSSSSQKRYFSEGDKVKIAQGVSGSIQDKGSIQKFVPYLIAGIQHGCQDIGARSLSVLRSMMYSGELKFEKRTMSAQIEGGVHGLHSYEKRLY

For orientation: EC50 means the concentration at which the effect is half-maximal. What is called IC50 is the concentration that gives 50% inhibition. For the compound `O=C(Cn1c(-c2nccs2)nc2ccccc21)Nc1ccc(Br)cc1`, the EC50 in the assay with Toxoplasma gondii [1] was 300 nM; in the assay with Toxoplasma gondii [2] it was over 23000 nM; with Cryptosporidium parvum [3], 700 nM. Moreover, the IC50 in [4] was 27 nM; in [5], 28 nM; in assay [6] it was over 5000 nM.
For the compound `O=C(Cn1c(-c2cscn2)nc2ccccc21)Nc1ccc2ccccc2c1`, the figures for the EC50 in the assay with Toxoplasma gondii [1], in the assay on Toxoplasma gondii [2] and in the assay on Cryptosporidium parvum [3] were 600 nM, 5000 nM and 900 nM, respectively. Also, the “Ratio EC50” value in the assay on Toxoplasma gondii [7] came out at 9; in the assay with Cryptosporidium parvum [8] it was 2. The results for the IC50 in assay [4], in assay [5] and in assay [6] were 20 nM, 7 nM and over 5000 nM, respectively.
Turning to `CC(C(=O)Nc1ccc(Cl)c(Cl)c1)n1c(-c2cscn2)nc2ccccc21` (stereo unspecified), the IC50 in [4] is 300 nM; in assay [5], 240 nM; in assay [6] it was over 5000 nM.
On to `COc1ccc(NC(=O)Cn2c(-c3cscn3)nc3ccccc32)cc1`, for which the IC50 in [9] and in assay [6] was over 50000 nM throughout.
For the compound `CSc1ccc(NC(=O)Cn2c(-c3cscn3)nc3ccccc32)cc1`, the half-maximal inhibitory concentration (IC50) is 69 nM in assay [4], 120 nM in assay [5] and over 5000 nM in [6].
`CC(C)c1ccc(NC(=O)Cn2c(-c3cscn3)nc3ccccc32)cc1`: the IC50 in assay [5] is 5000 nM; in assay [6], over 5000 nM.
For `O=C(Cn1c(-c2cscn2)nc2ccccc21)Nc1ccc(F)cc1`, in that order: 900 nM and over 5000 nM.
For the compound `O=C(Cn1c(-c2cscn2)nc2ccccc21)Nc1ccc(C(F)(F)F)cc1`, the IC50 in assay [4] was 330 nM; in assay [5] it was 220 nM; in assay [6] it was over 5000 nM.
`N#Cc1ccc(NC(=O)Cn2c(-c3cscn3)nc3ccccc32)cc1`: the IC50 was 370 nM in assay [5] and over 5000 nM in assay [6].
For `O=C(Cn1c(-c2cscn2)nc2ccccc21)Nc1ccc(Br)cc1`, in that order: 60 nM and over 5000 nM.
For `CS(=O)(=O)c1ccc(NC(=O)Cn2c(-c3cscn3)nc3ccccc32)cc1`, in that order: 5000 nM and over 5000 nM.
Take `O=C(Cn1c(-c2cscn2)nc2ccccc21)Nc1ccc(OC(F)(F)F)cc1`: the values for the IC50 in assay [5] and in assay [6] were 140 nM and over 5000 nM, respectively.
For `O=C(Cn1c(-c2cscn2)nc2ccccc21)Nc1ccccc1Cl`, in that order: 5000 nM and over 5000 nM.
For `O=C(Cn1c(-c2cscn2)nc2ccccc21)Nc1cccc(Cl)c1`, the values for the IC50 in assay [4], in [5] and in [6] were 1430 nM, 490 nM and over 5000 nM, respectively.
For `O=C(Cn1c(-c2cscn2)nc2ccccc21)Nc1ccc(Cl)c(Cl)c1`, in that order: 90 nM, 30 nM and over 5000 nM.
For `N#Cc1cc(NC(=O)Cn2c(-c3cscn3)nc3ccccc32)ccc1Cl`, in that order: 60 nM, 30 nM and over 5000 nM.
As for `O=C(Cn1c(-c2cscn2)nc2ccccc21)Nc1ccc(Cl)c2ccccc12`, the 50% inhibitory concentration (IC50) in assay [5] is 5000 nM; in assay [6], over 5000 nM.
Regarding `CC(C(=O)Nc1ccc(Cl)cc1)n1c(-c2cscn2)nc2ccccc21` (stereo unspecified), the IC50 is 80 nM in assay [4], 60 nM in assay [5] and over 5000 nM in assay [6].
Turning to `CC(C)C(C(=O)Nc1ccc(Cl)cc1)n1c(-c2cscn2)nc2ccccc21` (stereo unspecified), the values for the IC50 in assay [5] and in assay [6] were 5000 nM and over 5000 nM, respectively.
For the compound `O=C(Cn1c(-c2cscn2)nc2ccccc21)NCc1ccc(Cl)cc1`, the IC50 in assay [6] was over 5000 nM.
On to `O=C(Cn1c(-c2nccs2)nc2ccccc21)Nc1ccc(Cl)cc1`, for which the IC50 in assay [4] was 50 nM; in assay [5], 30 nM; in assay [6], over 5000 nM.
On to `CC(C(=O)Nc1ccc(Cl)cc1)n1c(-c2nccs2)nc2ccccc21` (stereo unspecified), for which the values for the IC50 in [4], in assay [5] and in assay [6] were 30 nM, 23 nM and over 5000 nM, respectively.
For `O=C(Cn1c(-c2nccs2)nc2ccccc21)Nc1ccc(Cl)c(Cl)c1`, the EC50 is 700 nM with Toxoplasma gondii [1], 3000 nM with Toxoplasma gondii [2] and 1700 nM in the assay with Cryptosporidium parvum [3]. Further, the “Ratio EC50” value with Toxoplasma gondii [7] stood at 5; with Cryptosporidium parvum [8], 2. For the same compound, the IC50 was 50 nM in assay [4], 18 nM in assay [5] and over 5000 nM in assay [6].
With `O=C(Cn1c(-c2nccs2)nc2ccccc21)Nc1ccc2ccccc2c1`, the EC50 in the assay with Toxoplasma gondii [1] is 500 nM; with Toxoplasma gondii [2] it was 17000 nM; in the assay with Cryptosporidium parvum [3], under 800 nM. Also, the “Ratio EC50” value was 30 in the assay on Toxoplasma gondii [7] and 2 in the assay on Cryptosporidium parvum [8]. In addition, the IC50 is 20 nM in assay [4], 8 nM in [5] and over 5000 nM in [6]. For the same compound, the inhibition of growth at 0.8 µM with Cryptosporidium parvum [10] was determined as 80%.
Consider `O=C(Cn1c(-c2cncs2)nc2ccccc21)Nc1ccc(Cl)cc1`, for which the IC50 in assay [4] was 60 nM; in [5] it was 35 nM; in [6], over 5000 nM.
For the compound `O=C(Cn1c(-c2cccs2)nc2ccccc21)Nc1ccc(Cl)cc1`, the IC50 in assay [4] is 60 nM; in [5], 20 nM; in assay [6], over 5000 nM.
For `Cn1cc(-c2nc3ccccc3n2CC(=O)Nc2ccc(Cl)cc2)cn1`, in that order: 42 nM, 35 nM and over 5000 nM.
For `O=C(Cn1c(-c2ccccn2)nc2ccccc21)Nc1ccc(Cl)cc1`, in that order: 90 nM, 43 nM and over 5000 nM.
For `O=C(Cn1c(-c2ccccn2)nc2ccccc21)Nc1ccc(Cl)c(Cl)c1`, in that order: 40 nM, 22 nM and over 5000 nM.
Regarding `O=C(Cn1c(-c2ccccn2)nc2ccccc21)Nc1ccc2ccccc2c1`, the EC50 in the assay with Toxoplasma gondii [1] is 300 nM; in the assay with Toxoplasma gondii [2], 2700 nM. In addition, the IC50 was 14 nM in [4] and over 5000 nM in assay [6].
With `N#Cc1cc(NC(=O)Cn2c(-c3ccccn3)nc3ccccc32)ccc1Cl`, the IC50 in [4] is 40 nM; in assay [5], 22 nM; in [6], over 5000 nM.
For `O=C(Cn1c(-c2ccc[nH]2)nc2ccccc21)Nc1ccc(Cl)cc1`, in that order: 120 nM, 80 nM and over 5000 nM.
Turning to `O=C(Cn1c(-c2ncco2)nc2ccccc21)Nc1ccc(Cl)cc1`, the values for the IC50 in assay [4], in [5] and in assay [6] were 230 nM, 170 nM and over 5000 nM, respectively.
For `O=C(Cn1c(-c2ccccc2)nc2ccccc21)Nc1ccc(Cl)cc1`, in that order: 280 nM, 210 nM and over 5000 nM.
On to `O=C(Cn1c(-c2ccc(Cl)cc2)nc2ccccc21)Nc1ccc(Cl)cc1`, for which the IC50 in assay [5] is 450 nM; in [6], over 5000 nM.
In the case of `O=C(Cn1c(-c2ccc(F)cc2)nc2ccccc21)Nc1ccc(Cl)cc1`, the IC50 in [4] was 1300 nM; in assay [5], 870 nM; in assay [6] it was over 5000 nM.
Turning to `Cc1nc2ccccc2n1CC(=O)Nc1ccc(Cl)cc1`, the IC50 was 5000 nM in assay [5] and over 5000 nM in [6].
With `O=C(Cn1c(-c2cscn2)nc2ccccc21)Nc1ccc(Cl)cc1`, the IC50 was 200 nM in [4], 120 nM in assay [5] and over 5000 nM in assay [6].
Consider `NC[C@@H]1O[C@H](O[C@H]2[C@@H](O)[C@H](O[C@@H]3[C@@H](O)[C@H](N)C[C@H](N)[C@H]3O[C@H]3O[C@H](CO)[C@@H](O)[C@H](O)[C@H]3N)O[C@@H]2CO)[C@H](N)[C@@H](O)[C@@H]1O` [PAROMOMYCIN], for which the EC50 in the assay with Cryptosporidium parvum [3] stood at 65000 nM.

(Values after ChEMBL document CHEMBL1955781, “Structure-activity relationship study of selective benzimidazole-based inhibitors of Cryptosporidium parvum IMPDH” (Bioorg Med Chem Lett, 2012).)
